# Source: PubChem BioAssay (Broad Institute)
# SIRT5 block – SIRT5 desuccinylase inhibitors, primary screen, biochemical, fluorescence imaging, single point, set 5. NAD-dependent protein deacylase sirtuin-5, mitochondrial (Homo sapiens), Q9NXA8. Purified SirT5, succinyl-peptide AMC, trypsin-coupled fluorescence. inhibition, % at 15 µM. 330,000 tested, 1.1% active; in the data active = inhibition above about 15%; inconclusive = no clear call, values can overlap the other calls
# Target sequence (Q9NXA8 whole entry, looked up): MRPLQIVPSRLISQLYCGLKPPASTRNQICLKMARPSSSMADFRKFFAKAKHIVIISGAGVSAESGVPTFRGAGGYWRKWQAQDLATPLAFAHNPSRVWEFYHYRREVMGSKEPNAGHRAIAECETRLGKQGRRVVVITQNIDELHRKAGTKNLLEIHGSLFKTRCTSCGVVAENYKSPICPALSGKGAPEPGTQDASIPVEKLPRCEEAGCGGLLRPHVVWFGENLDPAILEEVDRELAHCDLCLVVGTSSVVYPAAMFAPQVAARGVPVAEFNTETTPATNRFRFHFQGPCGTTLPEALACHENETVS
# Ecoli rRNA inh – reduced GFP signal of wild-type E. coli, primary screen, bacterial rRNA inhibitor project, GFP/RFP fluorescence, OD600, single point | E. coli WT GFP vs humanized-ribosome RFP mutants, 24 h; active compounds read low; DMSO median 0, no signal -100 | GFP signal change (wild-type ribosome), % (concentration not given with the values) | 350,000 tested, 1.6% active;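 active = significant combined selectivity score with lowered wild-type GFP, culture density cut under 30%, mutant RFP and density less affected; inactive = any of these conditions unmet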
# C2C12 statin – suppressors of statin myotoxicity in C2C12 myotubes, primary screen, cell-based, single point, plate reader; C2C12 myotubes + simvastatin, ATP luminescence, 48 h; scaled: DMSO 0, geranylgeraniol control 100; rescue of ATP level, % at 7.49 µM; 330,000 tested, 0.78% active;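 active = mean ATP rescue above about 67%, or every replicate alone reaching that limit, limit read from the data, passing the limit was not always enough; inconclusive = no clear call, values can overlap the other calls; inactive = mean under the limit and some replicate under it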;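 also: myotubes were challenged with 10 µM simvastatin during compound exposure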
# PGC1a acetyl inh – inhibitors of PGC1a acetylation signal, primary screen, cell-based, U2OS, AlphaScreen, inhibitor mode; 350,000 tested, 0.17% active; AID 651687, 2012; inhibition, % at 15.6 µM; AlphaScreen anti-acetyl-lysine; with virally co-expressed GCN5 acetyltransferase;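 active = every replicate shows inhibition of at least 40%; inconclusive = mean inhibition at least 40% but some replicate below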;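 also: 0% = neutral control wells and 100% = positive control wells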
# S100A4 inh HTS – inhibitors of S100A4-myosin IIA peptide binding, primary screen, biochemical, fluorescence polarization, TAMRA-MyoIIA peptide | Protein S100-A4 (Homo sapiens), P26447 | inhibition, % at 10.7 µM | 360,000 tested, 0.14% active;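 active = mean inhibition of at least 70% across replicates, with every replicate also reaching that level; inconclusive = mean inhibition reaches 70% but some replicates fall short; inactive = mean inhibition below 70%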
# Target sequence (P26447 whole entry, looked up): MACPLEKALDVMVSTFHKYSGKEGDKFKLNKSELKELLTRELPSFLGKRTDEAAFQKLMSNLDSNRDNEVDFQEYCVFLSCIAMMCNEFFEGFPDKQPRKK
#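 Material: human S100A4 monomer with TAMRA-labelled myosin IIA peptide; buffer or medium: HEPES pH 7.2 with CaCl2, KCl, NaCl, DTT, Triton; compound dosing: one concentration per compound; schedule: 5 min incubation before reading; benchmarks: neutral control DMSO, positive control TFP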
# Cneo AK release – Cryptococcus neoformans cell lysis inducers, primary screen, AK release luminescence, single concentration. C. neoformans lysis, adenylate kinase release luminescence, 4 h; normalised: neutral wells 0, clomiphene wells 100. lysis activity, % at 15 µM. 360,000 tested, 0.2% active;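 active = mean lysis activity across replicates of at least 80%, whatever share of replicates individually reach that level; inactive = mean lysis activity below 80%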
#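 Assay system: Cryptococcus neoformans yeast cells / Dosing: single-point compound dose / Timing: 4 h at 37 °C static, read 1 h later / Measured by: luminescence of released adenylate kinase using an AK detection reagent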
# AID977621 – growth inhibition of wild-type GFP E. coli, dose response, H69 mutant RFP, cherry-pick; activity change, negative = inhibition at 50 µM; AID 977621, 2014; E. coli wild-type GFP strain growth, fluorescence, 24 h; 1,900 tested, under 10 active; shares compounds with Ecoli rRNA inh;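 active = Wild-type ribosome reporter drop at least double the humanized mutant ribosome reporter drop, growth loss under a set limit; inconclusive = no clear call, values can overlap the other calls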;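 also: wild-type GFP and H69 mutant RFP strains grown together 50/50 in each well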
# AID977628 – E. coli growth inhibition, wild-type GFP versus h24 humanized RFP strain, dose response, h24 mutant RFP vs wild-type GFP, cherry-pick | shares compounds with Ecoli rRNA inh | E. coli WT GFP strain growth, fluorescence, 24 h | activity change, negative = inhibition at 50 µM | 1,900 tested, under 10 active;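 active = compound lowering the normal-ribosome reporter at least twice as much as the humanized-ribosome reporter, growth loss under a set limit; inconclusive = no clear call, values can overlap the other calls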;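 also: wild-type GFP and h24 humanized RFP strains co-cultured 1 to 1 per well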
# * marks the source's active call; other numbers are inactive results; u = inconclusive; x = no result given. In the library only some 3% were active in any assay of this set; here they are far more common.
SMILES,SIRT5 block,Ecoli rRNA inh,C2C12 statin,PGC1a acetyl inh,S100A4 inh HTS,Cneo AK release,others
C/C(=N\NC(=O)c1ccccc1)c1c(O)n(C2CCCCC2)c(=O)[nH]c1=O,9,3,95*,9,0,-1,
O=C1C2CCCN2C(c2cccnc2)N1c1nccs1 (stereo not drawn),x,x,155*,-2,x,0,
CC=Cc1ccc2n(c1=O)C[C@H]1[C@H](CO)[C@@H](C(=O)O)[C@@H]2N1S(=O)(=O)c1ccccc1F (mixture of isomers),-3,0,-15,x,-1,0,
C[C@]12CC[C@@H](O)CC1=CCC1C2CC[C@@]2(C)C1CC[C@@H]2N (stereo partly drawn),-1,-4,0,-2,-1,-2,
O=C(c1sc2ccccc2c1Cl)N1CCC2(CC1)OCCO2,-4,-20*,-53,9,1,-1,AID977621=-0.9;AID977628=-9.7
Oc1c(Br)cc(Br)cc1Br,x,-21*,0,6,-3,3,AID977621=4.6;AID977628=-1.7
CC12C=CC(=O)C=C1CCC1C2C(=O)CC2(C)C(=O)CCC12 (stereo not drawn),6,-2,1,-2,4,0,
Cc1ccc(CS(=O)(=O)CCC(=O)N2CCC3(CC2)OCCO3)cc1,1,0,-22,44*,1,0,
COc1cccc(-c2sc3ccccc3c2-c2ccc(OCCN3CCOCC3)cc2)c1,-1,11,-6,x,-5,1,
C/C=C/c1ccc(C2[C@@H]3CN(C(=O)CN(C)C)C[C@H]2N3)cc1 (stereo partly drawn),-1,8,x,8,-1,x,
CN1C[C@@H]2N[C@H](C1)C2c1ccc(Br)cc1 (stereo partly drawn),x,1,x,x,x,x,
Cc1ccccc1N1C(=O)NC(=O)/C(=C\c2cnn(-c3ccccc3)c2)C1=O,20*,16,x,x,-6,x,
Cc1c(C(=O)Nc2ccccc2)c2cc(O)ccc2n1Cc1ccccc1,1,-20*,7,-16,1,-2,AID977621=-0.49;AID977628=u
CC=Cc1ccc2n(c1=O)C[C@H]1[C@H](CO)[C@@H](C(=O)OC)[C@@H]2N1CC1CCOCC1 (mixture of isomers),1,1,-4,x,-5,-1,
CCOC(=O)C1(CCOc2ccccc2)CCN(C2Cc3ccccc3C2)CC1,3,-20,x,x,-5,x,
O=C1C2CCCN2C(c2cccnc2)N1c1ccc(Cl)cc1 (stereo not drawn),x,x,x,x,x,3,
COc1cc(/C=C2\C[C@H]3[C@@H]4CC=C5C[C@@H](N6CCCC6)CC[C@]5(C)[C@H]4CC[C@]3(C)[C@H]2O)cc(OC)c1OC,x,-21*,x,x,2,x,
COc1ccc(-c2ccc([C@@H]3[C@H](CO)N4CCCCN(C(=O)Cc5ccccc5)C[C@@H]34)cc2)cc1,1,-60,x,1,1,1,
CSc1ccc(CN2CCN(Cc3ccccc3Cl)CC2)cc1,-3,-22*,x,x,4,x,AID977628=u
COC(=O)[C@H]1[C@H](CO)[C@H]2Cn3c(ccc(C4=CCCCC4)c3=O)[C@@H]1N2CC1CCCCC1,-6,-26,x,-4,1,x,
C/C(=N\NC(=O)c1ccccc1Cl)c1c(O)n(C2CCCCC2)c(=O)[nH]c1=O,3,-32*,-2,-10,0,5,
CC(C)CCn1c(N)c(C(=O)NCc2cccs2)c2nc3ccccc3nc21,-6,-22*,x,2,-1,-2,AID977621=-3.4;AID977628=u
C[C@]12CCC(=O)C=C1CC[C@@H]1C2[C@H](O)C[C@]2(C)C(=O)CCC12 (stereo partly drawn),-5,-26*,3,-3,-7,1,
O=C(c1ccc(F)cc1Cl)N1CCC2(CC1)OCCO2,x,6,3,13,8,-1,
COc1cccc(CN2CC3(C2)[C@H](c2ccccc2)[C@H](CO)N3C(=O)Cc2ccccc2)c1,7,-5,x,-4,-10,x,
SMILES,SIRT5 block,Ecoli rRNA inh,C2C12 statin,PGC1a acetyl inh,S100A4 inh HTS,Cneo AK release,others
CCOC(=O)C12C(=O)OCC1C2c1ccccc1 (stereo not drawn),-1,-4.1*,x,x,-6,x,AID977621=3;AID977628=1.3
CCOC(=O)[C@]12Cc3c(cc(OC)c(OC)c3OC)[C@H]1N(C1CCCCC1)C(=O)c1ccccc12,20*,-48,x,x,-1,x,
COCCNC(=O)c1c(N)n(CCC(C)C)c2nc3ccccc3nc12,x,x,x,-8,x,2,
CC(C)Cc1nc(N2CCNCC2)c(C#N)c2c1CCC2,-1,-21*,x,1,3,1,AID977621=-17
C/C(=N\NC(=O)c1ccccc1O)c1c(O)n(C2CCCCC2)c(=O)[nH]c1=O,2,-18*,6,4,2,-1,
CC(=NCCO)c1c(O)n(C2CCCCC2)c(=O)[nH]c1=O,x,x,3,x,x,3,
C/C=C/c1ccc([C@H]2[C@@H](CO)N3CCCCN(C(=O)Cc4ccncc4)C[C@@H]23)cc1,1,1,24,-1,-1,-2,
CCOc1ccc(-c2cc(C)[n+](CCN3CCOCC3)c(-c3ccc(OCC)cc3)c2)cc1,-3,-53*,-74,-9,-4,x,
C/C(=N\NC(=O)c1ccccc1O)c1c(O)n(Cc2ccccc2)c(=O)[nH]c1=O,2,-11,6,10,-2,-2,
